In ChEMBL document CHEMBL1157057, “Iridoids and lignans from Valeriana jatamansi” (J Nat Prod, 2010):

Key:
Format in all cases: functional, cell-based
A549 = test: Cytotoxicity against human A549 cells after 24 hrs by MTT assay
Summary of the method: (§1)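 Human cancer cell lines from ATCC were seeded at 3000 cells per well and dosed 24 h after seeding across a range of concentrations. After 24 h of compound exposure, MTT was added and incubation continued another 24 h. Viability was read as absorbance at 570 nm and IC50 calculated. Paclitaxel was the positive control.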

PC-3M = test: (§2) Cytotoxicity against human PC3M cells after 24 hrs by MTT assay; summary of the method: as §1
Bel-7402 = test: Cytotoxicity against human Bel7402 cells after 24 hrs by MTT assay; summary of the method: as §1
HCT-8 = test: Cytotoxicity against human HCT8 cells after 24 hrs by MTT assay; summary of the method: as §1
[1] = as §2; details: PC-3M; summary of the method: as §1

Row | Compound | Activity (A549) | Activity (PC-3M) | Activity (Bel-7402) | Activity (HCT-8) | IC50 [1] [µM] | IC50 (HCT-8; HCT-8, 24 h) [µM]
1 | C[C@]12O[C@@H]3OC(=O)[C@H]1[C@H](C[C@@H]2O)[C@H]3CO | Not toxic | Not toxic | Not toxic | Not toxic | – | –
2 | CO[C@@H]1O[C@]2(C)[C@@H](O)C[C@@H]3[C@H]1COC(=O)[C@@H]32 | Not toxic | Not toxic | Not toxic | Not toxic | – | –
3 | C=C1CO[C@@]2(CO)C(CO)=CC[C@H]12 | Not toxic | Not toxic | Not toxic | Not toxic | – | –
4 | C=C(C=O)[C@H]1C[C@H](O)[C@@](C)(O)[C@H]1C(=O)OC | Not toxic | Not toxic | Not toxic | Not toxic | – | –
5 | C=C1[C@H]2OC[C@H]3[C@@H]1C[C@H](O)[C@@]3(C)O2 | Not toxic | Not toxic | Not toxic | Not toxic | – | –
6 | C=C(CO)[C@H]1C[C@H](O)[C@@](C)(O)[C@H]1CO | Not toxic | Not toxic | Not toxic | Not toxic | – | –
7 | C=C1COC(=O)[C@H]2[C@@H]1C[C@H](O)[C@@]2(C)O | Not toxic | Not toxic | Not toxic | Not toxic | – | –
8 | CO[C@H]1OC(=O)[C@H]2[C@@H]3C[C@H](O)[C@@]2(C)OC[C@H]13 | Not toxic | Not toxic | Not toxic | Not toxic | – | –
9 | C=C(C=O)[C@@]1(O)C[C@H](OC(C)=O)C(CO)=C1C=O | Not toxic | Not toxic | Not toxic | Not toxic | – | –
10 | C[C@H]1COC(=O)[C@H]2[C@@H]1C[C@H](O)[C@@]2(C)O | Not toxic | Not toxic | Not toxic | Not toxic | – | –
11 | C=C1[C@H]2OC(=O)[C@H]3[C@@H]1C[C@H](O)[C@@]3(C)O2 | Not toxic | Not toxic | Not toxic | Not toxic | – | –
12 | COc1cc(C[C@H]2CO[C@H](c3ccc(O)c(OC)c3)[C@H]2COC(=O)CC(C)C)ccc1O [(+)-9'-ISOVALEROXYLARICIRESINOL] | Not toxic | – | Not toxic | – | 8.1 | 5.3
13 | C[C@@H]1COC(=O)[C@H]2[C@@H]1C[C@H](O)[C@@]2(C)O | Not toxic | Not toxic | Not toxic | Not toxic | – | –
14 | C=C1[C@H]2O[C@@H](O)[C@H]3[C@@H]1C[C@H](O)[C@@]3(C)O2 | Not toxic | Not toxic | Not toxic | Not toxic | – | –
